The target in data set [1] is Voltage-gated inwardly rectifying potassium channel KCNH2 (Homo sapiens, UniProt Q12809). Kind of data set: Activity at HERG potassium channel. The class given is functional.
In data set [2] the target is 5-hydroxytryptamine receptor 2A (Homo sapiens, UniProt P28223). Kind of data set: Displacement of [3H]ketanserin from human 5HT2A receptor expressed in CHOK1 cells. The class given is cell-based, CHO-K1. The procedure, abridged: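 Membranes from confluent CHO K1 cells expressing human 5-HT2A were incubated with [3H]ketanserin (76 Ci/mmol) for 15 min at 37 °C with shaking at 180 rpm. Buffer was 50 mM Tris pH 7.7, 0.1% ascorbate, pargyline, MgSO4 and 0.5 mM EDTA. Bound and free ligand were separated by GF/B filtration and the filters counted. Mianserin defined non-specific binding. Five-point log titrations were fitted with a four-parameter curve to give IC50 and Ki.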
In general terms: In a radioligand displacement assay an active substance lowers the binding of a labelled ligand.

Data set [3] concerns the target T1, 5-hydroxytryptamine receptor 2C (Homo sapiens, UniProt P28335).
T1 sequence (P28335 whole entry): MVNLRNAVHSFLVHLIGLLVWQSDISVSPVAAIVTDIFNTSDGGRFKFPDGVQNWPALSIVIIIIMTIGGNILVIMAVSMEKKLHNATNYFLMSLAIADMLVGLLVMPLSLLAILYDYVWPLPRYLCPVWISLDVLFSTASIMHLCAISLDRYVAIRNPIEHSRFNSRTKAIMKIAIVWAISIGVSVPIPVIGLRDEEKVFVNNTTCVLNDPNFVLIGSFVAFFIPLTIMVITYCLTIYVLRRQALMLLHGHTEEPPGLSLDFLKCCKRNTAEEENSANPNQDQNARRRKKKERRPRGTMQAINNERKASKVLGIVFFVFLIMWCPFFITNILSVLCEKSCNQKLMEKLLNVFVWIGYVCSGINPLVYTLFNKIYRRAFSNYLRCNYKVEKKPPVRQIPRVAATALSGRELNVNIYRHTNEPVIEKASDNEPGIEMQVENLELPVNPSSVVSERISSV
In words: Binding affinity to 5HT2C receptor.

Data set [4] concerns the target 5-hydroxytryptamine receptor 2A (Rattus norvegicus, UniProt P14842). In words: Binding affinity to rat 5HT2A receptor.

A value given as a limit tells only on which side of the number the result lay.

Chain of Voltage-gated inwardly rectifying potassium channel KCNH2 (Q12809 whole entry): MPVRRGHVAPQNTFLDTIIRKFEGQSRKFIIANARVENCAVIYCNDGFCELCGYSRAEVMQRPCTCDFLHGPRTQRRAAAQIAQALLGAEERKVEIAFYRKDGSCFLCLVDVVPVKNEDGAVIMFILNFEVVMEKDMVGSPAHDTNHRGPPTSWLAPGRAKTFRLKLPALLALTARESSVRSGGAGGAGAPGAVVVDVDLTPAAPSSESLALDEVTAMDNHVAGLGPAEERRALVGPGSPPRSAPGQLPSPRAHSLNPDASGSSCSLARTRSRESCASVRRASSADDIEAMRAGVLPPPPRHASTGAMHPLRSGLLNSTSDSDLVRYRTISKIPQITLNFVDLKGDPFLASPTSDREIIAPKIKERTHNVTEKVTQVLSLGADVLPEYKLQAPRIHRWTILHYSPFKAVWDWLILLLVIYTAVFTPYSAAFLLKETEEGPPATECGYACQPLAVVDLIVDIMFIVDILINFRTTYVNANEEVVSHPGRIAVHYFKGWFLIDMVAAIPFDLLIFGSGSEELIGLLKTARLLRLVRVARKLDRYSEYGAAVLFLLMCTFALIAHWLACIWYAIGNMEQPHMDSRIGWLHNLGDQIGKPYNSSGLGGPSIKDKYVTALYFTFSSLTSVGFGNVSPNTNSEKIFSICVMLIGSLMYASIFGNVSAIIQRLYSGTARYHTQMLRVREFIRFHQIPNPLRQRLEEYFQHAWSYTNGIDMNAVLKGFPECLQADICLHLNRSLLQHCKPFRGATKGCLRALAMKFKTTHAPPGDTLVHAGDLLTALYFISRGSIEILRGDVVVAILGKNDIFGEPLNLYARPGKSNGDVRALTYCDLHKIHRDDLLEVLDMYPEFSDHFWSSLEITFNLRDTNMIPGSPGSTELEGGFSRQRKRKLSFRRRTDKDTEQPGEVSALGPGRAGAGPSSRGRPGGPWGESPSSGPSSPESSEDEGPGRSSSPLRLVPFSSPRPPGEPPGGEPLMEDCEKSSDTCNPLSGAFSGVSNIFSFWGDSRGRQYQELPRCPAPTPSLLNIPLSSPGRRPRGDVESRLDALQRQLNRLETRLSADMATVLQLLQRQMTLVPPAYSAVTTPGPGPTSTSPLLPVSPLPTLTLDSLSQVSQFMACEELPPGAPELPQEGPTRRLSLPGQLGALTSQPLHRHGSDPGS
Chain of 5-hydroxytryptamine receptor 2A (Homo sapiens, UniProt P28223) (P28223 whole entry): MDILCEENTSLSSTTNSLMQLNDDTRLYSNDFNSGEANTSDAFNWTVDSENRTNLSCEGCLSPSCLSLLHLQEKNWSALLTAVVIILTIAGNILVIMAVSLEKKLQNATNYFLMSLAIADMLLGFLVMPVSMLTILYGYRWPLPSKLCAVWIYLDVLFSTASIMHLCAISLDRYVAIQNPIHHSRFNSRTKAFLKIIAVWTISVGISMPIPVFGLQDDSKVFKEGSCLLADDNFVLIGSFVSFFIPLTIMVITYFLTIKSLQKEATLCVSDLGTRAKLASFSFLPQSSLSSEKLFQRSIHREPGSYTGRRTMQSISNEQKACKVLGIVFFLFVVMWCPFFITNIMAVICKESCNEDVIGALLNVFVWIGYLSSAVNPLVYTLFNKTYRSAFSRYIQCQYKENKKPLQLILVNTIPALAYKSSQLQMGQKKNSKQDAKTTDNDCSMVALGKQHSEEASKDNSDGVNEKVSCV
Chain of 5-hydroxytryptamine receptor 2A (Rattus norvegicus, UniProt P14842) (P14842 whole entry): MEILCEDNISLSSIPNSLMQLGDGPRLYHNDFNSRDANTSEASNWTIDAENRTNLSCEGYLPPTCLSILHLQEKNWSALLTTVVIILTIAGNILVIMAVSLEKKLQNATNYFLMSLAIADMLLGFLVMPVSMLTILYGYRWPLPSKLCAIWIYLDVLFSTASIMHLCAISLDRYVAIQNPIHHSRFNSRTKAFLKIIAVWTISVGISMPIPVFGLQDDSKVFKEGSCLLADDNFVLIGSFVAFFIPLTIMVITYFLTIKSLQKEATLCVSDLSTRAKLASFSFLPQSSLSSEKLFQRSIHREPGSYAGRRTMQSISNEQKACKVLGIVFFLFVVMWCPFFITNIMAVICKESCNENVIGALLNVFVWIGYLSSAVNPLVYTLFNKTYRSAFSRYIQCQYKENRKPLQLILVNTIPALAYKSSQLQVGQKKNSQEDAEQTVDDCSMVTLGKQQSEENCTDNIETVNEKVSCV

In turn, `Cc1ccc(C2=CC(NC(C)(C)C)=NCCN2)c(C)c1` showed an Activity in data set [1] of more than 1000 nM. In addition, the IC50 in data set [2] was 0.071 µM.
`CCN(CC)C1=NCCNC(c2ccc(C)cc2)=C1` returned an Activity in data set [1] of more than 1000 nM. This molecule also had a 50% inhibitory concentration (IC50) in data set [2] of more than 1 µM.
Taken in the same sequence, the figures for `CC(C)(C)NC1=NCCNC(c2cccc(C(F)(F)F)c2)=C1` were more than 1000 nM and 0.514 µM.
Taken in the same sequence, the figures for `CCC(C)(CC)NC1=NCCNC(c2ccccc2F)=C1` were more than 1000 nM and 0.0045 µM.
For `CCN(CC)C1=NCCNC(c2ccccc2F)=C1`, in data set [1], the Activity is reported as more than 1000 nM. In addition, in data set [2], the IC50 was more than 1 µM.
The molecule `CCC(CC)(CC)NC1=NCCNC(c2ccc(F)cc2F)=C1` had an Activity in data set [1] of more than 1000 nM. Moreover, the IC50 was 0.0037 µM in data set [2] and 0.086 µM in data set [3].
For `Cc1ccc(C2=CC(NC(C)(C)Cc3ccccc3)=NCCN2)cc1`, the Activity in data set [1] is 300 nM. This molecule returned an IC50 in data set [2] of 0.0024 µM.
With `CC(C)(C)NC1=NCCNC(c2ccc(F)cc2)=C1`, the Activity in data set [1] is reported as more than 1000 nM. Further, the IC50 was 0.021 µM in data set [2] and 0.637 µM in data set [3].
In turn, `CC1(NC2=NCCNC(c3ccc(F)cc3)=C2)CCCCC1` registered an Activity in data set [1] of more than 1000 nM. Moreover, the IC50 in data set [2] turned out to be 0.0016 µM.
In data set [1], `CCC(C)(CC)NC1=NCCNC(c2ccc(F)cc2)=C1` gave an Activity of more than 1000 nM. The IC50 in data set [2] amounted to 0.0015 µM; in data set [3], 0.016 µM.
In turn, `Cc1ccc(C2=CC(NC(C)(C)C)=NCCN2)c(F)c1` returned an Activity in data set [1] of more than 1000 nM. This molecule had an IC50 in data set [2] of 0.014 µM.
In data set [1], `Cc1ccc(C2=CC(N3CCOCC3)=NCCN2)cc1` came in with an Activity of more than 1000 nM. For the same molecule, the IC50 in data set [2] was more than 1 µM.
The molecule `CCC1(NC2=NCCNC(c3ccc(F)cc3)=C2)CCCC1` came in with an Activity in data set [1] of more than 1000 nM. For the same molecule, the IC50 in data set [2] came out at 0.0008 µM.
`CC(C)(C)NC1=NCCNC(c2ccc(F)cc2F)=C1`: the Activity in data set [1] is more than 1000 nM. The same molecule returned an IC50 in data set [2] of 0.011 µM.
Molecule `CCC(C)(CC)NC1=NCCNC(c2ccc(C)cc2)=C1` returned an Activity in data set [1] of more than 1000 nM. Further, the IC50 worked out at 0.0149 µM in data set [2] and 0.075 µM in data set [3].
Taken in the same sequence, the figures for `CC(C)(C)NC1=NCCNC(c2ccccc2)=C1` were more than 1000 nM, 0.035 µM and 1.05 µM.
In data set [1], `CC(C)(C)NC1=NCCNC(c2ccccc2F)=C1` returned an Activity of more than 1000 nM. The IC50 in data set [2] was found to be 0.018 µM.
As for `COc1ccc(C2=CC(NC(C)(C)C)=NCCN2)cc1`, the Activity in data set [1] was more than 1000 nM. The molecule also showed an IC50 in data set [2] of 0.534 µM.
The molecule `CCC1(NC2=NCCNC(c3ccc(F)cc3F)=C2)CCCC1` showed an Activity in data set [1] of more than 1000 nM. The half-maximal inhibitory concentration (IC50) in data set [4] stood at 0.0023 µM; in data set [2] it was 0.0011 µM; in data set [3] it was 0.027 µM.
`Cc1ccc(C2=CC(N3CCNCC3)=NCCN2)cc1` displayed an Activity in data set [1] of more than 1000 nM. Also, in data set [2], the IC50 is more than 1 µM.
For `CC(C)(C)NC1=NCCNC(c2ccc(C#N)cc2)=C1` the same measures were more than 1000 nM and 2.8 µM.
Taken in the same sequence, the figures for `Cc1ccc(C2=CC(NC(C)(C)C)=NCCN2)cc1` were more than 1000 nM and 0.011 µM.
For `CC(C)(C)NC1=NCCNC(c2ccccc2Cl)=C1` the same measures were more than 1000 nM and 0.076 µM.
`CC(C)(Cc1ccccc1)NC1=NCCNC(c2ccccc2F)=C1` gave an Activity in data set [1] of 270 nM. In addition, the IC50 in data set [2] turned out to be 0.0038 µM.
In the case of `CCC1(NC2=NCCNC(c3ccccc3F)=C2)CCCC1`, the Activity in data set [1] was more than 1000 nM. Further, the IC50 in data set [2] amounted to 0.0036 µM.
For `Cc1ccccc1C1=CC(NC(C)(C)C)=NCCN1` the same measures were more than 1000 nM and 0.112 µM.
In data set [1], `CC(C)(NC1=NCCNC(c2ccc(F)cc2F)=C1)C1CCC1` showed an Activity of more than 1000 nM. The molecule also gave an IC50 in data set [2] of 0.0014 µM.
For `CC(C)(C)CNC1=NCCNC(c2ccccc2F)=C1` the same measures were more than 1000 nM and 1.52 µM.

By IC50 is commonly meant the concentration at which inhibition is half-maximal. High values mean lower potency, low ones higher potency.

Values taken from ChEMBL document CHEMBL1139732, “Identification and optimisation of 5-amino-7-aryldihydro-1,4-diazepines as 5-HT2A ligands” (Bioorg Med Chem Lett, 2006).
